Assay results pooled from the literature.
Compare with care: the assays were run in different laboratories.
Target: Phosphorylase b kinase gamma catalytic chain, liver/testis isoform (PHKG2, Homo sapiens, UniProt P15735)
One construct used (P15735 1-406): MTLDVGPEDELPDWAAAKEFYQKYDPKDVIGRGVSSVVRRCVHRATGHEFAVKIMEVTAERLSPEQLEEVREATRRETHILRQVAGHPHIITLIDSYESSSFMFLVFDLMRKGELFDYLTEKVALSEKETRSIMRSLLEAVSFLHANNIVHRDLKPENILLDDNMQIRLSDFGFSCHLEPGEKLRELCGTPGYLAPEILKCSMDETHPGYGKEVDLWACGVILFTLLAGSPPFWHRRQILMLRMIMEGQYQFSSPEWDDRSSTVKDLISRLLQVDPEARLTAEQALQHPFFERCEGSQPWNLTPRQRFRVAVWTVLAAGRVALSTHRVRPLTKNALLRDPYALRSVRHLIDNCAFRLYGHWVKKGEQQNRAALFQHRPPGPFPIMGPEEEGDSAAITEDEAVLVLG

The remaining binding of `CN(c1nccc(-c2cnn3ncccc23)n1)C1CC1` is reported as 81% (binding; 1 µM).
With `c1cncc(-c2cccc(Nc3nccc(NC4CCCCC4)n3)c2)c1` the remaining binding was 71% (binding, competition with immobilised ligand; 10 µM).
`COc1cnc(Nc2cccc(S(N)(=O)=O)c2)nc1N1CCN(c2ccccc2)CC1` has a remaining binding of 82% (binding, competition with immobilised ligand; 1 µM).
The remaining binding of `Cc1cnn2ncc(-c3ccnc(N(C)C)n3)c2c1` is reported as 95% (binding; 1 µM).
The remaining binding of `C[C@@H]1CN(c2cc(-c3n[nH]c4ccc(OC5(C)CC5)cc34)ncn2)C[C@H](C)O1` is reported as 91% (cell-free assay, competition with immobilised ligand; 0.1 µM).
`CCN1CCN(Cc2ccc(C(=O)Nc3ccc(C)c(Oc4ccc5c(c4)CC(=O)N5)c3)cc2C(F)(F)F)CC1` gave a remaining binding of 100% (binding, competition with immobilised ligand; 1 µM).
With `O=C(N1CCS(=O)(=O)CC1)N1C[C@H](c2ccc(OC(F)(F)F)cc2)C[C@H](c2nc(C3CC3)no2)C1` the remaining binding was 100% (cell-free assay, competition with immobilised ligand; 1 µM).
With `O=C(NCCCN1CCOCC1)c1ccc(Nc2nccc(-c3cc4ccccc4s3)n2)cc1` the remaining binding was 33% (binding, competition with immobilised ligand; 1 µM).
`C[C@@H](c1ccc(-n2cnc3c(N)ncnc32)cc1)N1CCc2nn(C)c(Cc3ccccc3)c2C1=O` gave a remaining binding of 100% (binding, competition with immobilised ligand; 0.1 µM).
For `N[C@@H]1CCN(c2nccc(-c3cnn4ncccc34)n2)C1`, the remaining binding was 84% (binding; 1 µM).
`CS(=O)(=O)N1CCCC(NC(=O)[C@H](CCC2CCCCC2)NC(=O)c2ccc(CNC(=O)c3cnc4ccccn34)cc2)C1` (stereo partly drawn) has a remaining binding of 100% (cell-free assay, competition with immobilised ligand; 0.1 µM).
The remaining binding of `O=C(Nc1c[nH]nc1C(=O)NC1CCNCC1)c1cc(F)cc(F)c1` is reported as 100% (binding, competition with immobilised ligand; 1 µM).
`Cc1c[nH]c2nccc(Oc3c(F)cc(Nc4cc(Cl)nc(N)n4)cc3F)c12` has a remaining binding of 89% (cell-free assay, competition with immobilised ligand; 0.1 µM).
`O=C(c1ccc(Nc2ncc(Cl)c(-c3ccc(Cl)s3)n2)cc1)N1CCC(N2CCCC2)CC1` has a remaining binding of 66% (binding, competition with immobilised ligand; 1 µM).
The remaining binding of `CN(C)c1nccc(-c2cnc3ncccn23)n1` is reported as 89% (binding; 1 µM).
For `O=C(NCCCC1CCCCC1)c1ccc(CNC(=O)c2cnn(-c3ccccc3)c2C(F)(F)F)cc1`, the remaining binding was 100% (cell-free assay, competition with immobilised ligand; 0.1 µM).
The remaining binding of `C[C@@H]1CCN(c2nccc(-c3cnn4ncccc34)n2)C1` is reported as 72% (binding; 1 µM).
With `COc1ncc2cc3ccccc3nc2c1C#N` the remaining binding was 100% (cell-free assay, competition with immobilised ligand; 5 µM).
`CN(CCCC(F)(F)F)c1nccc(-c2cnn3ncccc23)n1` has a remaining binding of 100% (binding; 1 µM).
`C[C@H](c1cccc(C#N)c1)n1cc(Cl)cc(C(N)=O)c1=N` has a remaining binding of 100% (cell-free assay, competition with immobilised ligand; 1 µM).
`O=C(c1ccc(Nc2nccc(-c3cc4ccccc4s3)n2)cc1)N1CCC(N2CCCC2)CC1` gave a remaining binding of 64% (binding, competition with immobilised ligand; 1 µM).
